Experimental data reported in ChEMBL document CHEMBL3526049 (Drug Metab Dispos, 2012).

Columns and labels:
Details in all cases: in vivo
[1] = system: Rattus norvegicus; experiment: Ratio of AUC (0 to 4 hrs) for metabolite to AUC (0 to 4 hrs) for parent compound in wild-type Sprague-Dawley rat at 10 mg/kg, po by LC-MS/MS analysis; assay type: ADME, organism-based; design: dose 10 mg/kg, route oral
[2] = system: Rattus norvegicus; experiment: AUC (0 to 4 hrs) in wild-type Sprague-Dawley rat treated with loperamide at 10 mg/kg, po by LC-MS/MS analysis; assay type: ADME, organism-based, Plasma; design: time < 4 hr, dose 10 mg/kg, route oral
[3] = system: Rattus norvegicus; experiment: Cmax in BCRP knockout Sprague-Dawley rat treated with loperamide at 10 mg/kg, po by LC-MS/MS analysis; assay type: ADME, organism-based; design: dose 10 mg/kg, route oral
Outline: (§1)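 Male Sprague-Dawley rats (knockout or wild type matched for age and weight), femoral artery and vein cannulated, at least 2 days recovery. Crossover design: IV bolus 1 mg/kg on day 0 (saline with 0.2 M equivalents HCl), oral gavage 10 mg/kg on day 3 (water with 0.2 M equivalents HCl). Arterial plasma sampled to 24 h (Mdr1a oral arm to 4 h). Analysed by LC-MS/MS and noncompartmental analysis.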

[4] = system: Rattus norvegicus; experiment: Cmax in MDR1A knockout Sprague-Dawley rat treated with loperamide at 10 mg/kg, po by LC-MS/MS analysis; assay type: ADME, organism-based; design: dose 10 mg/kg, route oral; outline: as §1
[5] = system: Rattus norvegicus; experiment: Ratio of AUC (0 to 4 hrs) for metabolite to AUC (0 to 4 hrs) for parent compound in MDR1A knockout Sprague-Dawley rat at 10 mg/kg, po by LC-MS/MS analysis; assay type: ADME, organism-based; design: dose 10 mg/kg, route oral
[6] = system: Rattus norvegicus; experiment: AUC (0 to 4 hrs) in MDR1A knockout Sprague-Dawley rat treated with loperamide at 10 mg/kg, po by LC-MS/MS analysis; assay type: ADME, organism-based, Plasma; design: time < 4 hr, dose 10 mg/kg, route oral
[7] = system: Rattus norvegicus; experiment: Cmax in MRP2 knockout Sprague-Dawley rat treated with loperamide at 10 mg/kg, po by LC-MS/MS analysis; assay type: ADME, organism-based; design: dose 10 mg/kg, route oral; outline: as §1
[8] = system: Rattus norvegicus; experiment: AUC (infinity) in BCRP knockout Sprague-Dawley rat treated with loperamide at 10 mg/kg, po by LC-MS/MS analysis; assay type: ADME, organism-based, Plasma; design: time infinity, dose 10 mg/kg, route oral; outline: as §1
[9] = system: Rattus norvegicus; experiment: Ratio of AUC (0 to 4 hrs) for metabolite to AUC (0 to 4 hrs) for parent compound in BCRP knockout Sprague-Dawley rat at 10 mg/kg, po by LC-MS/MS analysis; assay type: ADME, organism-based; design: dose 10 mg/kg, route oral
[10] = system: Rattus norvegicus; experiment: Ratio of AUC (0 to 4 hrs) for metabolite to AUC (0 to 4 hrs) for parent compound in MRP2 knockout Sprague-Dawley rat at 10 mg/kg, po by LC-MS/MS analysis; assay type: ADME, organism-based; design: dose 10 mg/kg, route oral
[11] = system: Rattus norvegicus; experiment: Cmax in wild-type Sprague-Dawley rat treated with loperamide at 10 mg/kg, po by LC-MS/MS analysis; assay type: ADME, organism-based; design: dose 10 mg/kg, route oral; outline: as §1
[12] = system: Rattus norvegicus; experiment: AUC (infinity) in wild-type Sprague-Dawley rat treated with loperamide at 10 mg/kg, po by LC-MS/MS analysis; assay type: ADME, organism-based, Plasma; design: time infinity, dose 10 mg/kg, route oral; outline: as §1
[13] = system: Rattus norvegicus; experiment: AUC (infinity) in MRP2 knockout Sprague-Dawley rat treated with loperamide at 10 mg/kg, po by LC-MS/MS analysis; assay type: ADME, organism-based, Plasma; design: time infinity, dose 10 mg/kg, route oral; outline: as §1

SMILES: CNC(=O)C(CCN1CCC(O)(c2ccc(Cl)cc2)CC1)(c1ccccc1)c1ccccc1
- Ratio AUC [1]: 2.3
- AUC [2]: 427 ng.Eq.hr/ml
- Cmax [3]: 150 ng.Eq/ml
- Cmax [4]: 193 ng.Eq/ml
- Ratio AUC [5]: 1
- AUC [6]: 635 ng.Eq.hr/ml
- Cmax [7]: 109 ng.Eq/ml
- AUC [8]: 3256 ng.Eq.hr/ml
- Ratio AUC [9]: 3.3
- Ratio AUC [10]: 3.5
- Cmax [11]: 158 ng.Eq/ml
- AUC [12]: 1875 ng.Eq.hr/ml
- AUC [13]: 3658 ng.Eq/ml
